Source: ChEMBL document CHEMBL1157634, “Differential binding of phenothiazine urea derivatives to wild-type human cholinesterases and butyrylcholinesterase mutants” (Bioorg Med Chem, 2010)
The source made the active and inactive calls. No cut-off for these calls is given here.

How the values were obtained:
Acetylcholinesterase [1] = biological target: T1, Acetylcholinesterase (Homo sapiens, UniProt P22303); experiment: Inhibition of human recombinant AChE by modified Ellman's spectrophotometric method
T1 sequence (P22303 whole entry): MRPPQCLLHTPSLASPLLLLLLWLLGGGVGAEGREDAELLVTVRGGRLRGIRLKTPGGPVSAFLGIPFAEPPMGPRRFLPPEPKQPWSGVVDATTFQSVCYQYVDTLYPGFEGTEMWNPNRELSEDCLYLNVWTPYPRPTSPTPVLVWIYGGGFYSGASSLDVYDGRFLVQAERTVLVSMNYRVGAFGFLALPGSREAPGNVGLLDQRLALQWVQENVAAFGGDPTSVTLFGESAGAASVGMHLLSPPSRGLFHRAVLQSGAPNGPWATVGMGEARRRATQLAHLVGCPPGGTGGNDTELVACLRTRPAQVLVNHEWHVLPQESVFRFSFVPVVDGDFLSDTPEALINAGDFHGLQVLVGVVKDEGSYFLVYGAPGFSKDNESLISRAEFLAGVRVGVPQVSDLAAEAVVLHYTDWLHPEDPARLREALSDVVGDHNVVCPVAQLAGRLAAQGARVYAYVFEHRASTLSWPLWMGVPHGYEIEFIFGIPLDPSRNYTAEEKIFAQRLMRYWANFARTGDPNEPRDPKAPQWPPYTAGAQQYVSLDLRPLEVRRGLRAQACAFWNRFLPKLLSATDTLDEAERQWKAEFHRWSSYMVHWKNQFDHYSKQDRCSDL

Cholinesterase [2] = biological target: T2, Cholinesterase (Homo sapiens, UniProt P06276); experiment: Inhibition of human plasma BuChE by modified Ellman's spectrophotometric method; type: cell-free
T2 sequence (P06276 whole entry): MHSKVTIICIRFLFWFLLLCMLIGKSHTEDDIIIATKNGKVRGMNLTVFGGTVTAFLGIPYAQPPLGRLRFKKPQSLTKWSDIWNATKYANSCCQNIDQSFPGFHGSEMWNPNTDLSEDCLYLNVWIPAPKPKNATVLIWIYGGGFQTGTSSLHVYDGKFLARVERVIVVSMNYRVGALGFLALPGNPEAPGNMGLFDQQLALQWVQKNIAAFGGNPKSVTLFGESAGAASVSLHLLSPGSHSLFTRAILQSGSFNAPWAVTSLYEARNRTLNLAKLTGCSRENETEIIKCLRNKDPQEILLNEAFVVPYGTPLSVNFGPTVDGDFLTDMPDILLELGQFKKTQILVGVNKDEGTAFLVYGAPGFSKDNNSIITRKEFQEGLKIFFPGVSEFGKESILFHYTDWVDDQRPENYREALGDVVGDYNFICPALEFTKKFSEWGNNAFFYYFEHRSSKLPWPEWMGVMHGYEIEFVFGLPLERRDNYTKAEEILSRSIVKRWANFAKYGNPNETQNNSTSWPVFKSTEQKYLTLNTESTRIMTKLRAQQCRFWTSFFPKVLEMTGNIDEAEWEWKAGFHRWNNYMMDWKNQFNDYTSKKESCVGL
Procedure, shortened: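 Purified human plasma BuChE (~0.05 units in 0.1% gelatin) in DTNB buffer at pH 8.0, 23 °C, read at 412 nm. Inhibitors first screened in 1:10 serial dilutions in 50% acetonitrile. Lineweaver–Burk plots used butyrylthiocholine 3 × 10^-5–1.6 × 10^-4 M without inhibitor and at two inhibitor concentrations. Ki taken as the x-intercept of the slope replot. Runs generally at least in triplicate and averaged.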

Homo sapiens [3] = organism: Homo sapiens; experiment: Inhibition of human BuChE Y332A mutant assessed as residual activity at 500 nM by modified Ellman's spectrophotometric method relative to control
Procedure, shortened: (§1)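 Recombinant human BuChE mutants (D70G, F329A, Y332A), with wild-type BuChE for comparison, tested by modified Ellman assay. Buffered DTNB (usually pH 8.0), 23 °C, single butyrylthiocholine concentration of 1.6 × 10^-4 M final. Inhibitor added in 50% aqueous acetonitrile (final 1.67% v/v). Rate read at 412 nm every 5 s for 1 min.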

Acetylcholinesterase [4] = biological target: T1, Acetylcholinesterase; experiment: Inhibition of human AChE at 1.8 uM by Michaelis-Menten analysis in presence of 10 mM acetylthiocholine as substrate
Procedure, shortened: (§2)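 Purified recombinant human AChE (~0.03 units in 0.1% aqueous gelatin) in buffered DTNB (usually pH 8.0) at 23 °C. Fixed enzyme and inhibitor concentrations across acetylthiocholine 0.039–40 mM. Inhibitor added in 50% aqueous acetonitrile (final 1.67% v/v). Hydrolysis rate (ΔA/min) read at 412 nm every 5 s for 1 min. Michaelis–Menten plots of rate versus substrate concentration.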

Cholinesterase [5] = biological target: T2, Cholinesterase; conditions: 1.8 uM
Cholinesterase [6] = biological target: T2, Cholinesterase; conditions: 50 nM
Acetylcholinesterase [7] = biological target: T1, Acetylcholinesterase; experiment: Inhibition of human AChE at 1.8 uM by Michaelis-Menten analysis in presence of 20 mM acetylthiocholine as substrate; procedure, shortened: as §2
Cholinesterase [8] = biological target: T2, Cholinesterase; conditions: 500 nM
Homo sapiens [9] = organism: Homo sapiens; experiment: Inhibition of human BuChE D70G mutant at 50 nM by modified Ellman's spectrophotometric method; procedure, shortened: as §1
Homo sapiens [10] = organism: Homo sapiens; experiment: Inhibition of human BuChE F329A mutant at 500 nM by modified Ellman's spectrophotometric method; procedure, shortened: as §1
Cholinesterase [11] = biological target: T2, Cholinesterase; conditions: 1.8 uM; remark: listed apart in the source

| Compound | Ki (Acetylcholinesterase [1]) | Ki (Cholinesterase [2]) | also measured |
| --- | --- | --- | --- |
| CCN(CC)C(=O)N1c2ccccc2Sc2ccccc21 | Not Active | 1.05 µM |  |
| O=C(NCCCN1CCOCC1)N1c2ccccc2Sc2ccccc21 | Not Active | 7.86 µM |  |
| CC(C)(C)CNC(=O)N1c2ccccc2Sc2ccccc21 | Not Active | 2.66 µM |  |
| CCN(CC)CCNC(=O)N1c2ccccc2Sc2ccccc21 |  | 0.51 µM | Ki (Acetylcholinesterase [1]; read-out: Ki): 16.3 µM |
| NC(=O)N1c2ccccc2Sc2ccccc21 |  | 90.8 µM | Ki (Acetylcholinesterase [1]; read-out: Ki): 89.3 µM |
| CCCNC(=O)N1c2ccccc2Sc2ccccc21 | Not Active | 20.5 µM |  |
| O=C(Nc1ccccc1)N1c2ccccc2Sc2ccccc21 | Not Active | 0.31 µM |  |
| Cc1ccccc1NC(=O)N1c2ccccc2Sc2ccccc21 | Not Active | 0.71 µM |  |
| CCNC(=O)N1c2ccccc2Sc2ccccc21 |  | 35 µM | Ki (Acetylcholinesterase [1]; read-out: Ki): 1450 µM |
| O=C(NCc1ccccc1)N1c2ccccc2Sc2ccccc21 | Not Active | 4.45 µM |  |
| O=C(N1CCCC1)N1c2ccccc2Sc2ccccc21 | Not Active | 0.56 µM |  |
| O=C(N1CCCCC1)N1c2ccccc2Sc2ccccc21 | Not Active | 1.56 µM |  |
| CN(C)C(=O)N1c2ccccc2Sc2ccccc21 |  | 9.2 µM | Ki (Acetylcholinesterase [1]; read-out: Ki): 400 µM |
| CC(C)NC(=O)N1c2ccccc2Sc2ccccc21 |  | 3.41 µM | Ki (Acetylcholinesterase [1]; read-out: Ki): 691 µM |
| Cc1ccc(NC(=O)N2c3ccccc3Sc3ccccc32)cc1 | Not Active | 12.1 µM |  |
| CCCN(CCC)C(=O)N1c2ccccc2Sc2ccccc21 | Not Active | 0.43 µM |  |
| CN(CCCNC(=O)N1c2ccccc2Sc2ccccc21)c1ccccc1 | Not Active | 0.25 µM |  |
| O=C(NC1CC1)N1c2ccccc2Sc2ccccc21 | Not Active | 42.5 µM |  |
| CNC(=O)N1c2ccccc2Sc2ccccc21 |  | 18.3 µM | Ki (Acetylcholinesterase [1]; read-out: Ki): 9.36 µM |

| Compound | Ki (Acetylcholinesterase [1]) | Ki (Cholinesterase [2]) | also measured |
| --- | --- | --- | --- |
| COc1ccc(NC(=O)N2c3ccccc3Sc3ccccc32)cc1 | Not Active | 9.63 µM |  |
| O=C(NCCN1CCOCC1)N1c2ccccc2Sc2ccccc21 | Not Active | 6.91 µM |  |
| O=C(NC1CCCC1)N1c2ccccc2Sc2ccccc21 | Not Active | 2.99 µM |  |
| O=C(NCCc1ccccc1)N1c2ccccc2Sc2ccccc21 | Not Active | 0.19 µM |  |
| O=C(NC12CC3CC(CC(C3)C1)C2)N1c2ccccc2Sc2ccccc21 | Not Active | 0.35 µM |  |
| CN1CCN(C(=O)N2c3ccccc3Sc3ccccc32)CC1 | Not Active | 17.1 µM |  |
| CC(C)(C)NC(=O)N1c2ccccc2Sc2ccccc21 | Not Active | 10.6 µM |  |
| O=C(NCc1cccc2ccccc12)N1c2ccccc2Sc2ccccc21 | Not Active | 0.15 µM |  |
| O=C(N1CCOCC1)N1c2ccccc2Sc2ccccc21 | Not Active | 7.1 µM |  |
| O=C(NCCN1CCCCC1)N1c2ccccc2Sc2ccccc21 |  | 0.02 µM | Ki (Acetylcholinesterase [1]; read-out: Ki): 0.62 µM |
| O=C(Nc1ccc(Cl)cc1)N1c2ccccc2Sc2ccccc21 | Not Active | 4.69 µM |  |
| O=C(NCCN1CCCC1)N1c2ccccc2Sc2ccccc21 |  | 0.21 µM | Ki (Acetylcholinesterase [1]; read-out: Ki): 29.4 µM |
| CCCCNC(=O)N1c2ccccc2Sc2ccccc21 | Not Active | 24.7 µM |  |
| COCCNC(=O)N1c2ccccc2Sc2ccccc21 | Not Active | 29.1 µM |  |
| O=C(NC1CCCCC1)N1c2ccccc2Sc2ccccc21 | Not Active | 2.81 µM |  |
| CC(C)N(CCNC(=O)N1c2ccccc2Sc2ccccc21)C(C)C |  | 0.009 µM | Activity (Homo sapiens [3]): 50%; inhibition (Acetylcholinesterase [4]): Active; inhibition (Cholinesterase [5]): inactive; inhibition (Cholinesterase [6]): 50%; inhibition (Acetylcholinesterase [7]): inactive; inhibition (Cholinesterase [8]): Active; inhibition (Homo sapiens [9]): inactive; inhibition (Homo sapiens [10]): Active; Ki (Acetylcholinesterase [1]; read-out: Ki): 0.81 µM; inhibition (Cholinesterase [11]): Active |
| O=C(NC1CCC1)N1c2ccccc2Sc2ccccc21 | Not Active | 10 µM |  |
| CC(C)N(C(=O)N1c2ccccc2Sc2ccccc21)C(C)C | Not Active | 0.18 µM |  |
